Measured values reported in ChEMBL document CHEMBL4038317, “Discovery of a Benzamide Derivative That Protects Pancreatic β-Cells against Endoplasmic Reticulum Stress” (J Med Chem, 2017).
pEC50: −log10 of the molar value. Calls of active or inactive are those of the source. The calls are words filed in the database; no cut-off is given here.

Legend:
INS1 [1] = assay: Cytoprotective activity in rat INS-1 cells assessed as protection against tunicamycin-induced ER stress-mediated reduction in cell viability after 3 days by CellTiter-Glo assay relative tunicamycin; assay type: functional; details: INS1, 72 h
Method in brief: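 INS-1 cells, 3×10^3 per well, were co-treated with tunicamycin 0.1 μg/mL and compound for 72 h. Viability was read as intracellular ATP by luminescence and expressed as fold of no-tunicamycin cells. EC50 and maximum activity were taken as the increase in viability versus tunicamycin alone. Triplicate wells, three independent experiments.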

INS1 [2] = assay: Cytoprotective activity in rat INS-1 cells assessed as protection against tunicamycin-induced ER stress-mediated reduction in cell viability after 3 days by CellTiter-Glo assay; details: INS1, 72 h
[3] = target: T1, Eukaryotic translation initiation factor 2-alpha kinase 3 (Rattus norvegicus) (UniProt Q9Z1Z1); assay: Inhibition of tunicamycin ER stress-induced PERK activation in rat INS-1 cells assessed as suppression of tunicamycin-induced increase in CHOP protein levels up to 10 uM after 8 hrs by Western blot analysis; assay type: cell-based
T1 sequence (whole entry): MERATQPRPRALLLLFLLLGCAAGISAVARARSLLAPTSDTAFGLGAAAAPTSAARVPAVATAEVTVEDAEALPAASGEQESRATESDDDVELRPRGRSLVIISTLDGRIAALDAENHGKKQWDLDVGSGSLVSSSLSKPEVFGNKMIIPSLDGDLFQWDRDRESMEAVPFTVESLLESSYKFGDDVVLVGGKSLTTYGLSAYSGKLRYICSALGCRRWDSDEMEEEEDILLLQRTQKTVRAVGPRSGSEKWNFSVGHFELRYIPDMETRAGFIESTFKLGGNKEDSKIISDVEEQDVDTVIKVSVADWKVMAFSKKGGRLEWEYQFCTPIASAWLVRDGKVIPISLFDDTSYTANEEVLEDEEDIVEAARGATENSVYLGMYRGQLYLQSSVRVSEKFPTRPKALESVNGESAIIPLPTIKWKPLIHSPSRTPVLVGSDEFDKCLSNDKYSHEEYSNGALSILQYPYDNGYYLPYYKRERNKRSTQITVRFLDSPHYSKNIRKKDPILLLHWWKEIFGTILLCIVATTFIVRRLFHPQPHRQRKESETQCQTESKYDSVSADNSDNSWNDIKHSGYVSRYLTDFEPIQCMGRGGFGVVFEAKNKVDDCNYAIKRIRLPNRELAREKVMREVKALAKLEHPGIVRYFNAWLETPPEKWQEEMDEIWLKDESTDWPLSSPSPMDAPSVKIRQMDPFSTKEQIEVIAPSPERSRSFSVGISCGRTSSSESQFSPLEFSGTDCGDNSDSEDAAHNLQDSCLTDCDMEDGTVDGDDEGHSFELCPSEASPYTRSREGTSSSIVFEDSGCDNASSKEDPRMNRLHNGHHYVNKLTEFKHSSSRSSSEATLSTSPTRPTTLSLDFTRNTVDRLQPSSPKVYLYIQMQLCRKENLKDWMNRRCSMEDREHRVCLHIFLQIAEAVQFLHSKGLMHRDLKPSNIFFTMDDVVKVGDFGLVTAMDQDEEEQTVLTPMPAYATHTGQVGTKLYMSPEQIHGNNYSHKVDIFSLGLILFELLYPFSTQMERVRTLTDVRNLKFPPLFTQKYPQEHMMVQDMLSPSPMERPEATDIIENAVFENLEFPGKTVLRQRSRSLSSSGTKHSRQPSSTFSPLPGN
Method in brief: (§1)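 INS-1 cells were exposed to tunicamycin 0.1 μg/mL with compound or DMSO for 8 h. Lysates were immunoblotted for ATF4 and CHOP (1:1000). Bands were quantified by densitometry and normalized to α-tubulin; 3 independent experiments.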

[4] = target: T2, Cyclic AMP-dependent transcription factor ATF-6 alpha (Rattus norvegicus) (UniProt G3V909); assay: Inhibition of tunicamycin ER stress-induced ATF6 activation in rat INS-1 cells assessed as suppression of increase in […] mRNA levels up to 10 uM after 8 hrs by qRT-PCR analysis; assay type: cell-based
T2 sequence (whole entry): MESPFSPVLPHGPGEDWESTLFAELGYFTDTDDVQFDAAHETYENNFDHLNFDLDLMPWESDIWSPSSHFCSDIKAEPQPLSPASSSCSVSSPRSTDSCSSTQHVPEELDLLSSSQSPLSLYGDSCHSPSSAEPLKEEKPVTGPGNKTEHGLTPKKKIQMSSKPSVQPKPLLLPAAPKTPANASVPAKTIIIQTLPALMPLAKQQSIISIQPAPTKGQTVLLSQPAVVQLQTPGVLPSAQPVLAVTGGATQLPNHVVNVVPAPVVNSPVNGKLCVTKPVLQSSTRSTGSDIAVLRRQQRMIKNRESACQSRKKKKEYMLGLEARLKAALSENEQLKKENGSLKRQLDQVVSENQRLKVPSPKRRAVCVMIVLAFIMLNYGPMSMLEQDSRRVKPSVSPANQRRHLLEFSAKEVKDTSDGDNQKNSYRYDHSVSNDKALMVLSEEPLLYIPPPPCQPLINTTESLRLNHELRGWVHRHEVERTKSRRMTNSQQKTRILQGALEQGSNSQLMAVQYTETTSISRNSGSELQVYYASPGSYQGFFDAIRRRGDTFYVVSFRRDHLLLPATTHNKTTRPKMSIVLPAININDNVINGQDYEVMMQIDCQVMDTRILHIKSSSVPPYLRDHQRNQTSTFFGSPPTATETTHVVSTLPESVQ
Method in brief: (§2)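 INS-1 cells, 4×10^5 per well, were exposed to tunicamycin 0.1 μg/mL with compound or DMSO for 8 h. qRT-PCR for ATF4, CHOP, Bip, GRP94, or spliced XBP1 using splicing-specific primers. Values were normalized to cyclophilin A by ΔΔCt and given as fold over untreated control. Triplicate wells, 3 independent experiments.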

[5] = target: T1, Eukaryotic translation initiation factor 2-alpha kinase 3 (Rattus norvegicus); assay: Inhibition of tunicamycin ER stress-induced PERK activation in rat INS-1 cells assessed as suppression of tunicamycin-induced increase in ATF4 protein levels up to 10 uM after 8 hrs by Western blot analysis; assay type: cell-based; method in brief: as §1
[6] = target: T2, Cyclic AMP-dependent transcription factor ATF-6 alpha (Rattus norvegicus); assay: Inhibition of tunicamycin ER stress-induced ATF6 activation in rat INS-1 cells assessed as suppression of increase in Bip mRNA levels up to 10 uM after 8 hrs by qRT-PCR analysis; assay type: cell-based; method in brief: as §2

Row | SMILES | Emax (INS1 [1]) [%] | pEC50 (INS1 [2]) | other results
1 | Cc1ccccc1C(=O)NCCc1ccccc1 | 6 | – | –
2 | CN(C)S(=O)(=O)c1ccc(C(=O)NCCc2ccccc2)cc1 | 37 | 4.72 | –
3 | O=C(NCc1cccc(Cl)c1)c1cccc(CN2CCCCC2)c1 | 90 | 6.39 | –
4 | O=C(NCc1ccc(Cl)cc1)c1ccccc1CN1CCCCC1 | 73 | 5.16 | –
5 | CS(=O)(=O)Nc1cccc(C(=O)NCCc2ccccc2)c1 | 24 | 4.60 | –
6 | O=C(NCCc1ccccc1)c1cccc(F)c1 | < 0 | – | –
7 | COc1ccc(CNC(=O)c2cccc(CN3CCCCC3)c2)cc1 | 93 | 5.95 | –
8 | O=C(NCCc1cccc(Cl)c1)c1ccc2c(c1)OCO2 | 41 | 4.60 | –
9 | COc1ccc(CCNC(=O)c2ccc3c(c2)OCCO3)cc1OC | 5 | < 4.52 | inhibition [3]: inactive; inhibition [4]: inactive; inhibition [5]: inactive; inhibition [6]: inactive
10 | O=C(NCCc1ccccc1)c1cccc([N+](=O)[O-])c1 | < 0 | – | –
11 | CC(C)Sc1ccccc1C(=O)NCCc1ccccc1 | 30 | < 4.52 | –
12 | O=C(NCCc1ccc(Cl)c(Cl)c1)c1ccc(CN2CCCCC2)cc1 | 71 | 4.62 | –
13 | O=C(NCc1cccc(Cl)c1)c1ccc(CN2CCCCC2)cc1 | 80 | 5.66 | –
14 | O=C(NCc1cccc(Cl)c1)c1ccc2c(c1)OCCO2 | 57 | 5.02 | –
15 | O=C(NCc1ccccc1Cl)c1ccc2c(c1)OCCO2 | 43 | 4.60 | –
16 | Cc1ccc(C(=O)NCCc2ccccc2)cc1 | 25 | 4.70 | –
17 | O=C(NCCc1ccccc1)c1ccc(Cl)c(Cl)c1 | 42 | 4.77 | –
18 | O=C(NCc1ccc(Cl)c(Cl)c1)c1ccc(CN2CCCCC2)cc1 | 78 | 5.74 | –
19 | O=C(NCc1ccccc1Cl)c1ccc(CN2CCCCC2)cc1 | 87 | 4.89 | –
20 | O=C(NCCc1ccccc1)c1cc(F)c(F)c(F)c1F | < 0 | – | –
21 | COc1cccc(CNC(=O)c2cccc(CN3CCCCC3)c2)c1 | 92 | 6.02 | –
22 | O=C(NCc1cccc(Br)c1)c1ccc2c(c1)OCCO2 | 69 | 5.26 | –
23 | O=C(NCCc1cccc(Cl)c1)c1ccc2c(c1)OCCO2 | 42 | 4.68 | –

Row | SMILES | Emax (INS1 [1]) [%] | pEC50 (INS1 [2]) | other results
24 | O=C(NCCc1ccccc1)c1ccc(CN2CCCC2)cc1 | 31 | 4.96 | –
25 | O=C(NCCc1ccccc1)c1ccc(F)c(F)c1F | 23 | 5.00 | –
26 | O=C(NCc1ccc(Cl)c(Cl)c1)c1ccc2c(c1)OCCO2 | 68 | 5.44 | –
27 | O=C(NCCc1ccc(F)cc1)c1ccc2c(c1)OCCO2 | 50 | 4.68 | –
28 | O=C(NCCc1ccccc1)c1ccc2c(c1)OCCO2 | 47 | 4.72 | –
29 | C#CCOc1ccc(C(=O)NCCc2ccccc2)cc1 | 54 | < 4.52 | –
30 | COc1ccc(C(=O)NCCc2cccc(Cl)c2)cc1OC | 46 | 4.62 | –
31 | O=C(NCc1ccccc1Br)c1ccc2c(c1)OCCO2 | 38 | 4.60 | –
32 | O=C(NCc1ccccc1)c1cccc(CN2CCCCC2)c1 | 95 | 6.46 | –
33 | O=C(NCc1ccccc1Cl)c1cccc(CN2CCCCC2)c1 | 93 | 5.69 | –
34 | O=C(NCc1cccc(C(F)(F)F)c1)c1cccc(CN2CCCCC2)c1 | 91 | 6.60 | –
35 | Nc1cccc(C(=O)NCCc2ccccc2)c1 | < 0 | – | –
36 | O=C(NCCc1ccccc1)c1ccc(CN2CCCCC2)cc1 | 87 | 4.68 | –
37 | CCOc1cccc(C(=O)NCCc2ccccc2)c1 | 49 | 4.59 | –
38 | COc1ccccc1CCNC(=O)c1ccc2c(c1)OCCO2 | 29 | < 4.52 | –
39 | O=C(NCc1ccc(Cl)cc1)c1ccc(CN2CCCCC2)cc1 | 77 | 5.02 | –
40 | O=C(NCCc1ccc(Cl)cc1)c1ccc2c(c1)OCCO2 | 51 | 4.82 | –
41 | O=C(NCc1ccc(Cl)cc1)c1ccc2c(c1)OCCO2 | 69 | 5.55 | –
42 | COc1ccc(CCNC(=O)c2ccc3c(c2)OCCO3)cc1 | 26 | < 4.52 | –
43 | O=C(NCc1cccc(Br)c1)c1ccc(CN2CCCCC2)cc1 | 81 | 5.31 | –
44 | COc1ccc(C(=O)NCCc2ccccc2)cc1C | 56 | 4.82 | –
45 | O=C(NCCc1ccc(Cl)cc1)c1ccc(CN2CCCCC2)cc1 | 82 | 4.68 | –
46 | O=C(NCc1ccc(Cl)cc1)c1cccc(CN2CCCCC2)c1 | 93 | 6.62 | –
